# Laboratory results: ChEMBL document CHEMBL1139384, “First Cdc7 kinase inhibitors: pyrrolopyridinones as potent and orally active antitumor agents. 2. Lead discovery” (J Med Chem, 2009)
# Key:
# A2780 = assay: Antiproliferative activity against human A2780 cells after 72 hrs by luciferase based assay; assay type: functional, cell-based
# [1] = target: Cell division cycle 7-related protein kinase (Homo sapiens, UniProt O00311); assay: Inhibition of human Cdc7 assessed as inhibition of rate of phosphorylation of Mcm2 protein
# [2] = target: Cyclin-dependent kinase 9 (Homo sapiens, UniProt P50750); assay: Inhibition of CDK9
# [3] = Volume of distribution at steady state in nu/nu mouse at 10 mg/kg, iv administered as single dose; assay type: ADME, organism-based; parameters: dose 10 mg/kg, route intravenous; conditions: in vivo, read-out: Vdss
# How it was run: (§1)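 Overnight-fasted male Nu/Nu mice got a single 10 mg/kg dose in 5% dextrose, iv or po, three mice per route. Saphenous blood was drawn at 0.083 (iv) or 0.25 (po), 0.5, 1, 6 and 24 h. Plasma was assayed by LC/MS/MS and analysed noncompartmentally. Tmax is the observed peak time, Vss = CL·MRT, and F is the ratio of dose-normalized AUC∞ po/iv.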
# [4] = Cmax in nu/nu mouse at 10 mg/kg, iv administered as single dose; assay type: ADME, organism-based; parameters: dose 10 mg/kg, route intravenous; conditions: in vivo
# How it was run: (§2)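 Single iv or oral dose in 5% dextrose to overnight-fasted animals. Nu/Nu mice: males, 3 per route, saphenous bleeds to 24 h. Han-Wistar rats: males, 3 per route, jugular bleeds to 24 h. Beagle dogs: 2 per sex, iv and po crossover 2 weeks apart, jugular bleeds to 48 h. Plasma by LC/MS/MS; noncompartmental parameters, AUC by linear trapezoid with extrapolation.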
# [5] = Metabolic stability in human hepatocytes expressing CYP3A4 assessed as drug remaining after 1 hr; assay type: ADME, cell-based, Hepatocyte; conditions: read-out: Stability
# [6] = AUC (0 to infinity) in nu/nu mouse at 10 mg/kg, iv administered as single dose; assay type: ADME, organism-based; parameters: dose 10 mg/kg, route intravenous, time infinity; conditions: plasma; how it was run: as §2
# [7] = Tmax in nu/nu mouse at 10 mg/kg, po administered as single dose; assay type: ADME, organism-based; parameters: dose 10 mg/kg, route oral; conditions: in vivo; how it was run: as §1
# [8] = Half life in nu/nu mouse at 10 mg/kg, iv administered as single dose; assay type: ADME, organism-based; parameters: dose 10 mg/kg, route intravenous; conditions: in vivo; how it was run: as §2
# [9] = Clearance in nu/nu mouse at 10 mg/kg, iv administered as single dose; assay type: ADME, organism-based; parameters: dose 10 mg/kg, route intravenous; conditions: in vivo; how it was run: as §2
# [10] = Oral bioavailability in nu/nu mouse at 10 mg/kg administered as single dose; assay type: ADME, organism-based; conditions: in vivo; how it was run: as §1
# [11] = Half life in nu/nu mouse at 10 mg/kg, po administered as single dose; assay type: ADME, organism-based; parameters: dose 10 mg/kg, route oral; conditions: in vivo; how it was run: as §2
# [12] = Solubility in pH 7.0 buffer
# [13] = Cmax in nu/nu mouse at 10 mg/kg, po administered as single dose; assay type: ADME, organism-based; parameters: dose 10 mg/kg, route oral; conditions: in vivo; how it was run: as §2
# [14] = AUC (0 to infinity) in nu/nu mouse at 10 mg/kg, po administered as single dose; assay type: ADME, organism-based; parameters: time infinity, dose 10 mg/kg, route oral; conditions: plasma; how it was run: as §2
# Hepatocyte = assay: Metabolic stability in rat hepatocytes assessed as intrinsic clearance at 1 uM; assay type: cell-based; conditions: Liver
# Chain of Cell division cycle 7-related protein kinase (O00311 whole entry): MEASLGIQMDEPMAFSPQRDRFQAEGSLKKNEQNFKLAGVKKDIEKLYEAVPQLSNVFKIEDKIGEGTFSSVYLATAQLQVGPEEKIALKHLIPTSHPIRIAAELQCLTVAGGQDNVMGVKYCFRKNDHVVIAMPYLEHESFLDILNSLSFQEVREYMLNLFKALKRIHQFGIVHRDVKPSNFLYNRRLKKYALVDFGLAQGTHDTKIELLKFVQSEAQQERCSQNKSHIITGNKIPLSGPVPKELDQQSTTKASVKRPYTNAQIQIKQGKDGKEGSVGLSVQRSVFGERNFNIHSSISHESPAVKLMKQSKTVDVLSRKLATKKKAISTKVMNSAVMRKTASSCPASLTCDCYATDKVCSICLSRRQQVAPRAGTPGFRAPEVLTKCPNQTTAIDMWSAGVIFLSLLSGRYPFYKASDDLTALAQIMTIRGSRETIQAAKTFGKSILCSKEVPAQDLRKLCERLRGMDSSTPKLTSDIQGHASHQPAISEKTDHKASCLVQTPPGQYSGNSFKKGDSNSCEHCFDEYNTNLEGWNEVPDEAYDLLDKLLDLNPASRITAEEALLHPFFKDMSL
# Chain of Cyclin-dependent kinase 9 (P50750 whole entry): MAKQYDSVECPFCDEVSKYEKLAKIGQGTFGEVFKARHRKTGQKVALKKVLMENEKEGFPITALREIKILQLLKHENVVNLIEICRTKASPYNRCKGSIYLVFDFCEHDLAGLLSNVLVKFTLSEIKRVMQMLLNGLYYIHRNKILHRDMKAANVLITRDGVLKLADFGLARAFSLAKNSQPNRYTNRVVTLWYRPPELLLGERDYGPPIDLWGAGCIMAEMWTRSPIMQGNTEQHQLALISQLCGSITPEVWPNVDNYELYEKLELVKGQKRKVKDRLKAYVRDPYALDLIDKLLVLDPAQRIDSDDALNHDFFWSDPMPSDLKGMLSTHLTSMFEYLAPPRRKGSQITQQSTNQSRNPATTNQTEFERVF
SMILES,IC50 [1] [nM],"IC50 (A2780; Homo sapiens, A2780, 72 h) [nM]",further results
Nc1nccc(-c2cc3c([nH]2)C(C2CCC2)CNC3=O)n1 (stereo in doubt; 88-1),11,–,IC50 (A2780; a2780): 1300 nM; IC50 [2]: 83 nM
CC1CNC(=O)c2cc(-c3ccncc3)[nH]c21 (stereo not given),10,600,–
CC1(C)Cc2[nH]c(-c3ccnc(N)n3)cc2C(=O)N1,64,1800,–
CC1Cc2[nH]c(-c3ccncc3)cc2C(=O)N1 (stereo not given),13,2400,–
O=C1N[C@@H](COCc2ccccc2)Cc2[nH]c(-c3ccncc3)cc21,44,4800,–
CCC1CNC(=O)c2cc(-c3ccnc(N)n3)[nH]c21 (stereo in doubt; 86-1) [listing 1 of 2 here],4,–,Vd [3]: 1.5 L/kg; Cmax [4]: 12.6 µM; remaining at 1 h [5]: 99%; IC50 [2]: 73 nM; AUC(0-inf) [6]: 4.9 µM·h; Tmax [7]: 20.4 min; half-life [8]: 12 min; clearance [9]: 125 mL/min/kg; bioavailability [10]: 74%; half-life [11]: 78 min; solubility [12]: > 225 µM; Cmax [13]: 2.7 µM; AUC(0-inf) [14]: 3.6 µM·h
Nc1nccc(-c2cc3c([nH]2)CC(C2CC2)NC3=O)n1 (stereo not given),11,1100,–
CC(C)C1Cc2[nH]c(-c3ccncc3)cc2C(=O)N1 (stereo not given),6,900,–
Nc1nccc(-c2cc3c([nH]2)C(CCCOCc2ccccc2)CNC3=O)n1 (stereo not given),24,2000,–
CC(C)CC1Cc2[nH]c(-c3ccnc(N)n3)cc2C(=O)N1 (stereo not given),8,1600,–
O=C1NC(C2CC2)Cc2[nH]c(-c3ccncc3)cc21 (stereo not given),5,1300,–
O=C1NCC(C2CCC2)c2[nH]c(-c3ccncc3)cc21 (stereo not given),3,500,–
Nc1nccc(-c2cc3c([nH]2)C[C@H](COCc2ccccc2)NC3=O)n1,52,3000,–
CC(C)CC1Cc2[nH]c(-c3ccncc3)cc2C(=O)N1 (stereo not given),3,800,–
CC(C)C1CNC(=O)c2cc(-c3ccnc(N)n3)[nH]c21 (stereo in doubt; 87-1),13,–,IC50 (A2780; a2780): 1000 nM; IC50 [2]: 31 nM
CCC1CNC(=O)c2cc(-c3ccnc(N)n3)[nH]c21 (stereo in doubt; 86-2),5,400,IC50 [2]: 17 nM
CC(C)C1CNC(=O)c2cc(-c3ccnc(N)n3)[nH]c21 (stereo in doubt; 87-2),1,–,IC50 (A2780; a2780): 600 nM; IC50 [2]: 73 nM
Nc1nccc(-c2cc3c([nH]2)[C@H](CCF)CNC3=O)n1,5,1000,IC50 [2]: 96 nM
Nc1nccc(-c2cc3c([nH]2)C(CCC(F)(F)F)CNC3=O)n1 (stereo in doubt; 93-2) [listing 1 of 2 here],–,–,CL (mL.min-1.kg-1) (Hepatocyte): 8.33
CC1Cc2[nH]c(-c3ccnc(N)n3)cc2C(=O)N1 (stereo not given),–,3900,–
CCC1(CC)CNC(=O)c2cc(-c3ccncc3)[nH]c21,6,200,–
CC1CNC(=O)c2cc(-c3ccnc(N)n3)[nH]c21 (stereo not given),6,700,–

SMILES,IC50 [1] [nM],"IC50 (A2780; Homo sapiens, A2780, 72 h) [nM]",further results
CC(C)C1CNC(=O)c2cc(-c3ccncc3)[nH]c21 (stereo not given),10,500,–
Nc1nccc(-c2cc3c([nH]2)C(C2CCC2)CNC3=O)n1 (stereo in doubt; 88-2),2,–,IC50 (A2780; a2780): 200 nM; IC50 [2]: 96 nM
CCC1CNC(=O)c2cc(-c3ccnc(N)n3)[nH]c21 (stereo in doubt; 86-1) [listing 2 of 2 here],–,–,CL (mL.min-1.kg-1) (Hepatocyte): 5
CC(C)C1Cc2[nH]c(-c3ccnc(N)n3)cc2C(=O)N1 (stereo not given),12,1300,–
Nc1nccc(-c2cc3c([nH]2)C(CCO)CNC3=O)n1 (stereo not given),4,1100,–
CCC1CNC(=O)c2cc(-c3ccncc3)[nH]c21 (stereo not given),2,300,–
CC(C)C1CNC(=O)c2cc(-c3ccnc(N)n3)[nH]c21 (stereo in doubt; 87),4,–,IC50 (A2780; a2780): 400 nM
O=C1NCC(CCF)c2[nH]c(-c3ccncc3)cc21 (stereo not given),2,600,–
CCC1(CC)CNC(=O)c2cc(-c3ccnc(N)n3)[nH]c21,5,200,–
Nc1nccc(-c2cc3c([nH]2)C(CCCO)CNC3=O)n1 (stereo not given),12,6000,–
Nc1nccc(-c2cc3c([nH]2)C(c2ccccc2)CNC3=O)n1 (stereo not given),19,3000,–
O=C1NCC(c2ccccc2)c2[nH]c(-c3ccncc3)cc21 (stereo not given),20,4000,–
CC1(C)CNC(=O)c2cc(-c3ccncc3)[nH]c21,–,200,–
Nc1nccc(-c2cc3c([nH]2)C(CCC(F)(F)F)CNC3=O)n1 (stereo in doubt; 93-2) [listing 2 of 2 here],11,–,Vd [3]: 1.5 L/kg; IC50 (A2780; a2780): 300 nM; Cmax [4]: 13.6 µM; remaining at 1 h [5]: 94%; IC50 [2]: 395 nM; AUC(0-inf) [6]: 5.3 µM·h; Tmax [7]: 19.8 min; half-life [8]: 54 min; clearance [9]: 88.3 mL/min/kg; bioavailability [10]: 31%; half-life [11]: 102 min; solubility [12]: 195 µM; Cmax [13]: 0.8 µM; AUC(0-inf) [14]: 1.7 µM·h
Nc1nccc(-c2cc3c([nH]2)C(C2CCC2)CNC3=O)n1 (stereo in doubt; 88),5,–,IC50 (A2780; a2780): 300 nM
Nc1nccc(-c2cc3c([nH]2)C(CCF)CNC3=O)n1 (stereo not given),3,600,–
Nc1nccc(-c2cc3c([nH]2)C(CCC(F)(F)F)CNC3=O)n1 (stereo in doubt; 93-1),12,–,IC50 (A2780; a2780): 1000 nM; IC50 [2]: 218 nM
CC1(C)Cc2[nH]c(-c3ccncc3)cc2C(=O)N1,32,1200,–
CCC1CNC(=O)c2cc(-c3ccnc(N)n3)[nH]c21 (stereo in doubt; 86),5,–,–
Nc1nccc(-c2cc3c([nH]2)CCNC3=O)n1,–,1700,IC50 [2]: 29 nM
Nc1nccc(-c2cc3c([nH]2)C(CCOCc2ccccc2)CNC3=O)n1 (stereo not given),7,400,–
Nc1nccc(-c2cc3c([nH]2)C(CCC(F)(F)F)CNC3=O)n1 (stereo in doubt; 93),10,–,IC50 (A2780; a2780): 500 nM
